Tests used:
[1] = Tested for the drug concentration required to decrease […] infected human peripheral blood mononuclear cell viability compared to uninfected controls; type: functional
How it was run: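 Uninfected and HIV-1 D34-infected PBMC at 37 °C, 5% CO2. Viability taken from mitogen-stimulated cell proliferation. CC50 is the concentration lowering viability relative to uninfected controls; mostly estimated.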

[2] = tested on: Human immunodeficiency virus 1; assay: Effective antiviral dose required to block the spread of HIV-1D34 infection in human peripheral blood mononuclear cells; type: functional; conditions: read-out: ED50 (the source's name)
How it was run: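 PBMC (1 × 10^6 cells) infected with HIV-1 D34 inoculum containing 1 ng p24, cultured at 37 °C in 5% CO2. Replication read as supernatant p24 at day 4. ED50 = 50% effective antiviral dose, estimated in some cases.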

[3] = molecular target: Human immunodeficiency virus type 1 reverse transcriptase (Human immunodeficiency virus 1) (UniProt Q72547); assay: In vitro inhibitory activity against HIV-1 reverse transcriptase at 100 uM
How it was run: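 Recombinant HIV-1 RT (p51/p66 heterodimer, 90–95% pure, 0.0274 μM) with poly(rA) 10 μg/mL and (dT)10 primer 5 μg/mL; 8 μM α-35S-dTTP, 50 mM Tris-HCl pH 8.3, 10 mM MgCl2, 60 mM NaCl, 20 mM DTT, 0.05% NP-40. 37 °C, 15 min; TCA-precipitated label counted on filters. Percent inhibition at 100 μM, mean of at least two determinations.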

[4] = Selective index is the ratio of inhibitory concentrations of cellular DNA polymerase delta to HIV-1 reverse transcriptase
How it was run: (§1)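 Index = IC50 for cellular DNA polymerase α or δ divided by IC50 for HIV-1 RT. RT IC50 measured with recombinant RT and poly(rA):oligo(dT)10 template:primer.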

[5] = tested on: MT2; assay: Effective antiviral dose required to block the spread of HIV-1 IIIb infection in MT-2 cells by monitoring the formation of syncytia; type: functional; conditions: Homo sapiens, read-out: ED50 (the source's name)
How it was run: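 MT-2 cells infected with HIV-1 IIIb at MOI 0.001, held at 37 °C in 5% CO2. Syncytium formation scored 4 days post-infection, at peak cytopathic effect. ED50 is the dose giving 50% reduction in syncytia; some values were estimated, and ">" means 50% was not reached at the top concentration.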

[6] = Selective index is the ratio of inhibitory concentrations of cellular DNA polymerase alpha to HIV-1 reverse transcriptase; how it was run: as §1
[7] = tested on: MT2; assay: Tested for the drug concentration required to decrease HIV-1IIIb infected MT-2 cell viability compared to uninfected controls; type: functional; conditions: Homo sapiens
How it was run: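 MT-2 cells with HIV-1 IIIb (MOI 0.001), 4-day culture. Viability by trypan blue exclusion. CC50 is the concentration lowering viability relative to uninfected controls; mostly estimated.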

## CCN(CC)c1cccnc1N1CCN(C(=O)c2cc3ccccc3[nH]2)CC1
[1]
  CC50: > 10 µM
[2]
  EC50: 1 µM
[3]
  inhibition: 69%

## CCOC(=O)c1cccnc1N1CCN(C(=O)c2cc3ccccc3[nH]2)CC1
[3]
  inhibition: 68%

## CC(C)NCc1cccnc1N1CCN(C(=O)c2cc3ccccc3[nH]2)CC1
[3]
  inhibition: 0%

## CCc1ccccc1N1CCN(C(=O)c2cc3ccccc3[nH]2)CC1
[3]
  inhibition: 0%

## CCNc1cccnc1N1CCN(C(=O)c2cccc3cc[nH]c23)CC1
[1]
  CC50: > 100 µM
[2]
  EC50: 1 µM
[3]
  inhibition: 87%

## CCNc1cccnc1N1CCN(C(=O)c2nc3ccccc3o2)CC1
[3]
  inhibition: 0%

## CCNc1cccnc1N1CCN(C(=O)c2c[nH]c3ccccc23)CC1
[3]
  inhibition: 22%

## CNc1cccnc1N1CCN(C(=O)c2cc3ccccc3[nH]2)CC1
[1]
  CC50: > 10 µM
[2]
  EC50: ~1 µM
[3]
  inhibition: 85%

## COc1ccc2[nH]c(C(=O)N3CCN(c4ncccc4NC(C)(C)C)CC3)cc2c1
[4]
  Selectivity index: > 83
[5]
  EC50: 0.22 µM
[2]
  EC50: 0.01 µM
[6]
  Selectivity index: > 83
[3]
  inhibition: 86%
[7]
  CC50: > 22 µM

## COC(=O)c1cccnc1N1CCN(C(=O)c2cc3ccccc3[nH]2)CC1
[3]
  inhibition: 82%

## COc1c(C)cc(C(=O)N2CCN(c3ncccc3NC(C)C)CC2)cc1C
[1]
  CC50: > 10 µM
[2]
  EC50: 0.1 µM
[3]
  inhibition: 78%

## CCC(CC)Nc1cccnc1N1CCN(C(=O)c2cc3ccccc3[nH]2)CC1
[1]
  CC50: > 10 µM
[2]
  EC50: 0.1 µM
[3]
  inhibition: 82%

## N#Cc1cccnc1N1CCN(C(=O)c2cc3ccccc3[nH]2)CC1
[3]
  inhibition: 5%

## COc1ccc(N2CCN(C(=O)c3cc4ccccc4[nH]3)CC2)c(OC)c1
[3]
  inhibition: 7%

## CCNc1cccnc1N1CCN(C(=O)c2nc3ccccc3[nH]2)CC1
[1]
  CC50: > 10 µM
[2]
  EC50: 10 µM
[3]
  inhibition: 69%

## CCCNc1cccnc1N1CCN(C(=O)c2cc3ccccc3[nH]2)CC1
[1]
  CC50: > 100 µM
[2]
  EC50: 0.1 µM
[3]
  inhibition: 64%

## CCNc1cccnc1N1CCN(C(=O)c2nc3ccccc3s2)CC1
[3]
  inhibition: 0%

## CCC(=O)c1cccnc1N1CCN(C(=O)c2cc3ccccc3[nH]2)CC1
[3]
  inhibition: 40%

## CCNc1cccnc1N1CCN(C(=O)c2cc(C)c(OC)c(C)c2)CC1
[1]
  CC50: > 100 µM
[2]
  EC50: 1 µM
[3]
  inhibition: 69%

## CCC(C)Nc1cccnc1N1CCN(C(=O)c2cc3ccccc3[nH]2)CC1 (configuration not stated)
[1]
  CC50: > 10 µM
[2]
  EC50: 0.01 µM
[3]
  inhibition: 95%

## COc1c(C)cc(CN2CCN(c3ncccn3)CC2)cc1C
[3]
  inhibition: 0%

## CC(C)C(=O)c1cccnc1N1CCN(C(=O)c2cc3ccccc3[nH]2)CC1
[3]
  inhibition: 26%

## CC(C)Nc1cccnc1N1CCN(C(=O)c2cc3cc(F)ccc3[nH]2)CC1
[4]
  Selectivity index: 10000
[5]
  EC50: 0.3 µM
[2]
  EC50: 0.003 µM
[6]
  Selectivity index: 810
[3]
  inhibition: 96%
[7]
  CC50: > 26 µM

## CCNc1cccnc1N1CCN(C(=O)c2cc3ccccc3oc2=O)CC1
[3]
  inhibition: 16%

## COc1c(C)cc(C(=O)N2CCN(c3ccccn3)CC2)cc1C
[1]
  CC50: > 100 µM
[2]
  EC50: > 10 µM
[3]
  inhibition: 5%

## CCNc1cccnc1N1CCN(C(=O)c2cc3ccccc3s2)CC1
[1]
  CC50: ~100 µM
[2]
  EC50: 10 µM
[3]
  inhibition: 50%

## CCOc1ccccc1N1CCN(Cc2cc(C)c(OC)c(C)c2)CC1
[3]
  inhibition: 0%

## O=C(c1cc2ccccc2[nH]1)N1CCN(c2ncccc2NCC(F)(F)F)CC1
[1]
  CC50: > 10 µM
[2]
  EC50: 1 µM
[3]
  inhibition: 40%

## CCNc1cccnc1N1CCN(C(=O)c2cc3cc(F)ccc3[nH]2)CC1
[4]
  Selectivity index: 1670
[5]
  EC50: < 0.3 µM
[2]
  EC50: 0.001 µM
[6]
  Selectivity index: 220
[3]
  inhibition: 93%
[7]
  CC50: > 27 µM

## CCNc1cccnc1N1CCN(C(=O)c2ccco2)CC1
[1]
  CC50: > 100 µM
[2]
  EC50: > 10 µM
[3]
  inhibition: 39%

## CCOc1ccccc1N1CCN(C(=O)c2cc3ccccc3[nH]2)CC1
[1]
  CC50: < 10 µM
[2]
  EC50: > 1 µM
[3]
  inhibition: 76%

## CCNc1cccnc1N1CCN(C(=O)c2cccc3[nH]ccc23)CC1
[3]
  inhibition: 28%

## CCNc1cccnc1N1CCN(C(=O)c2ccc[nH]2)CC1
[1]
  CC50: > 100 µM
[2]
  EC50: > 1 µM
[3]
  inhibition: 87%

## Nc1cccnc1N1CCN(C(=O)c2cc3ccccc3[nH]2)CC1
[1]
  CC50: > 100 µM
[2]
  EC50: > 10 µM
[3]
  inhibition: 20%

## COc1ccc2[nH]c(C(=O)N3CCN(c4ncccc4NC(C)C)CC3)cc2c1
[4]
  Selectivity index: 8000
[5]
  EC50: 0.3 µM
[2]
  EC50: 0.001 µM
[6]
  Selectivity index: 1500
[3]
  inhibition: 97%
[7]
  CC50: > 25 µM

## CC(C)Nc1ccccc1N1CCN(C(=O)c2cc3ccccc3[nH]2)CC1
[3]
  inhibition: 87%

## COc1c(C)cc(CN2CCN(c3ncccc3NC(C)C)CC2)cc1C
[1]
  CC50: ~10 µM
[2]
  EC50: 1 µM
[3]
  inhibition: 84%

## CNC(=O)c1cccnc1N1CCN(C(=O)c2cc3ccccc3[nH]2)CC1
[3]
  inhibition: 0%

## CC(C)Nc1cc(F)ccc1N1CCN(C(=O)c2cc3ccccc3[nH]2)CC1
[1]
  CC50: > 10 µM
[2]
  EC50: 0.1 µM
[3]
  inhibition: 83%

## N#Cc1ccccc1N1CCN(C(=O)c2cc3ccccc3[nH]2)CC1
[3]
  inhibition: 0%

## CCNc1cccc(N2CCN(C(=O)c3ccc4[nH]ccc4c3)CC2)n1
[3]
  inhibition: 0%

## CC(C)Nc1ccc(F)cc1N1CCN(C(=O)c2cc3ccccc3[nH]2)CC1
[1]
  CC50: > 100 µM
[2]
  EC50: 0.1 µM
[3]
  inhibition: 77%

## CCNc1cccnc1N1CCN(C(=O)c2cnccn2)CC1
[3]
  inhibition: 0%

## O=C(c1cc2ccccc2[nH]1)N1CCN(c2ncccc2NCC2CC2)CC1
[1]
  CC50: > 100 µM
[2]
  EC50: 0.01 µM
[3]
  inhibition: 71%

## CCNc1cccnc1N1CCN(C(=O)c2cc3c(C)c(OC)c(C)c(C)c3[nH]2)CC1
[1]
  CC50: > 10 µM
[2]
  EC50: > 10 µM
[3]
  inhibition: 63%

## CC(C)Nc1cnnc(N2CCN(C(=O)c3ccc4[nH]ccc4c3)CC2)c1
[3]
  inhibition: 39%

## CC(=O)c1cccnc1N1CCN(C(=O)c2cc3ccccc3[nH]2)CC1
[3]
  inhibition: 30%

## CCNc1ccccc1N1CCN(C(=O)c2cc3ccccc3[nH]2)CC1
[1]
  CC50: > 100 µM
[2]
  EC50: 1 µM
[3]
  inhibition: 78%

## COc1ccccc1N1CCN(C(=O)c2cc3ccccc3[nH]2)CC1
[3]
  inhibition: 33%

## CC(C)Nc1cc(C(F)(F)F)ccc1N1CCN(C(=O)c2cc3ccccc3[nH]2)CC1
[1]
  CC50: > 10 µM
[2]
  EC50: ~1 µM
[3]
  inhibition: 22%

## CCNc1cccnc1N1CCN(C(=O)c2ccc3ccccc3c2)CC1
[1]
  CC50: > 10 µM
[2]
  EC50: 10 µM
[3]
  inhibition: 74%

## O=C(c1cc2ccccc2[nH]1)N1CCN(c2ncccc2NCc2ccccc2)CC1
[3]
  inhibition: 14%

## CCOc1ccccc1N1CCN(C(=O)c2cc(C)c(OC)c(C)c2)CC1
[1]
  CC50: < 10 µM
[2]
  EC50: > 1 µM
[3]
  inhibition: 0%

## CCNc1cccnc1N1CCN(C(=O)c2cnc3ccccc3c2)CC1
[3]
  inhibition: 14%

## CC(C)Nc1ccc(N2CCN(C(=O)c3ccc4[nH]ccc4c3)CC2)nc1
[3]
  inhibition: 0%

## CCNc1cccnc1N1CCN(C(=O)c2cc3ccccc3o2)CC1
[1]
  CC50: > 10 µM
[2]
  EC50: 10 µM
[3]
  inhibition: 37%

## CC(=O)Nc1cccnc1N1CCN(C(=O)c2cc3ccccc3[nH]2)CC1
[1]
  CC50: > 100 µM
[2]
  EC50: > 10 µM
[3]
  inhibition: 0%

## CC(C)(C)C(=O)c1cccnc1N1CCN(C(=O)c2cc3ccccc3[nH]2)CC1
[3]
  inhibition: 58%

## CCNc1cccnc1N1CCN(Cc2cc3ccccc3[nH]2)CC1
[2]
  EC50: 1 µM
[3]
  inhibition: 64%

## CCCNc1cccnc1N1CCN(Cc2cc(C)c(OC)c(C)c2)CC1
[3]
  inhibition: 60%

## CCNc1cccnc1N1CCN(C(=O)c2cccs2)CC1
[1]
  CC50: > 100 µM
[2]
  EC50: ~10 µM
[3]
  inhibition: 60%

## CC(C)(C)NC(=O)c1cccnc1N1CCN(C(=O)c2cc3ccccc3[nH]2)CC1
[3]
  inhibition: 50%

## CCNc1cccnc1N1CCN(C(=O)c2ccc3ccccc3n2)CC1
[3]
  inhibition: 0%

## O=C(c1cc2ccccc2[nH]1)N1CCN(c2ncccc2[N+](=O)[O-])CC1
[3]
  inhibition: 5%

## CCNc1cccnc1N1CCN(C(=O)c2ccc3[nH]ccc3c2)CC1
[1]
  CC50: > 100 µM
[2]
  EC50: ~10 µM
[3]
  inhibition: 45%

## CCN(C(C)=O)c1cccnc1N1CCN(C(=O)c2cc3ccccc3[nH]2)CC1
[3]
  inhibition: 8%

## Cc1cn([C@H]2C[C@H](N=[N+]=[N-])[C@@H](CO)O2)c(=O)[nH]c1=O [ZIDOVUDINE]
[5]
  EC50: 0.07 µM
[1]
  CC50: 10 µM
[2]
  EC50: 0.001 µM
[7]
  CC50: 123 µM

## COc1c(C)cc(CN2CCN(c3ccccn3)CC2)cc1C
[1]
  CC50: > 100 µM
[2]
  EC50: > 10 µM
[3]
  inhibition: 0%
